The values that follow come from ChEMBL document CHEMBL4513216, “Probing the Open Global Health Chemical Diversity Library for Multistage-Active Starting Points for Next-Generation Antimalarials” (ACS Infect Dis, 2020).

This data set in a line: Toxicity liver stage against HepG2, at 10uM. The data set is classed as cell-based. More on the design: test concentration 10 uM, cell line HepG2-A16-CD81EGFP. To be noted: human, HepG2-A16-CD81EGFP cells; read-out: INHIBITION
The method, boiled down:
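Uninfected HepG2-A16-CD81EGFP cells, 3 × 10^3 per well, 1536-well, plated on prespotted compound at 10 μM final, parasite-free screening media added to match infected plates; puromycin 10 μM positive, DMSO 0.5% negative; run in parallel with 48 h PbLuc assay at 37 °C, 5% CO2; viability by CellTiter-Glo luminescence, normalized to controls.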

In the case of `Cc1cs/c(=N\C(=O)c2c3c(nc4onc(C)c24)CCC3)[nH]1`, the cytotoxicity at 10 µM was determined as 1.26%.

Consider `CN(C)c1ncc(-c2ccc(F)cc2)c(C2CNCCO2)n1` (centres undefined), for which the cytotoxicity at 10 µM is -5.68%.

Take `COc1ccc2c(c1)C(NCCc1ccccn1)CCCO2` (centres undefined): the cytotoxicity at 10 µM was -6.03%.

Turning to `CCOC(=O)N1CCCC2(CCN(Cc3ccccc3C#N)C2)C1` (centres undefined), the cytotoxicity at 10 µM was found to be 3.37%.

In the case of `CN(Cc1cnn(C)c1)Cc1nc(CCc2ccccc2)no1`, the cytotoxicity at 10 µM is -26.1%.

As for `CCCN1CCC(CNC(=O)N2CCCC2c2c(C)n[nH]c2C)CC1` (centres undefined), the cytotoxicity at 10 µM is -0.686%.

Regarding `COc1c(CNCCC(=O)Nc2cccc(C)n2)c(C(C)C)nn1C`, the cytotoxicity at 10 µM is -1.17%.

On to `CC(C)c1nc(C2CCCN(C(=O)Cn3ccccc3=O)C2)no1` (centres undefined), for which the cytotoxicity at 10 µM is -16.3%.

With `OCC(O)CSCc1cn(-c2ccc(F)c(Cl)c2)nn1` (centres undefined), the cytotoxicity at 10 µM worked out at 9.51%.

As to `CCS(=O)(=O)CC(=O)Nc1ccccc1N1CCc2ccccc21`, the cytotoxicity at 10 µM amounted to 9.26%.

As for `OCCC1CCN(c2ccnc3ccsc23)C1` (centres undefined), the cytotoxicity at 10 µM was 2.35%.

On to `CC(C)Nc1cc(N2CCC(n3cc(C4CC4)nn3)CC2)ncn1`, for which the cytotoxicity at 10 µM worked out at 7.88%.

Regarding `CN(C)[C@@H]1CN(Cc2cccnc2)C[C@H]1c1cn(C)c2ccccc12`, the cytotoxicity at 10 µM worked out at 1.44%.

For `Cc1ccc(C(=O)N2C[C@@H]3OCCN(C(C)C)[C@@H]3C2)cn1`, the cytotoxicity at 10 µM was -81.7%.

In the case of `CCN(CC)c1ncnc2c1CCN(c1ccc(C)nn1)CC2`, the cytotoxicity at 10 µM was -108%.

Take `Cn1ccnc1CCNC(=O)NCCC1CCCCO1` (centres undefined): the cytotoxicity at 10 µM was -1.94%.

In the case of `Cc1cc(C(=O)Nc2n[nH]c(C3CC3)n2)c2c(C)nn(C)c2n1`, the cytotoxicity at 10 µM was found to be 0.583%.

For the compound `CC(O)(CN1CCC2(CC1)OCCO2)c1cccc(C(F)(F)F)c1` (centres undefined), the cytotoxicity at 10 µM was -9.21%.

As for `CN(C)c1ncc2c(n1)CCCC2NC(=O)C1CC1` (centres undefined), the cytotoxicity at 10 µM is 4.07%.

With `CN1C[C@H](COCC2CC2)[C@H]2CCN(Cc3ccco3)CC[C@H]2C1=O`, the cytotoxicity at 10 µM was -4.84%.

`Cc1cc(CNc2cccc(Cl)c2C)no1`: the cytotoxicity at 10 µM was -2.4%.

As to `CCn1c(CN(C)Cc2cnc(C)s2)nc2cc(F)ccc21`, the cytotoxicity at 10 µM is -31.9%.

As for `CN(C)CCNC(=O)c1nc2c(o1)CN(C(=O)c1cccnc1)C2`, the cytotoxicity at 10 µM amounted to 0.109%.

As to `CC(C)CCN(C)C(=O)c1cc(CN2CCC(O)CC2)on1`, the cytotoxicity at 10 µM stood at 1.06%.

For `CN(C)CCNc1cc(-c2ncccc2O)c2cc[nH]c2n1`, the cytotoxicity at 10 µM turned out to be 7.28%.

Turning to `NC(=O)CN(C(=O)Cc1cccc(C(F)(F)F)c1)C1CCCC1`, the cytotoxicity at 10 µM was found to be 3.71%.

Turning to `COc1ccc(-c2nc(CN3CC(n4cc(C)cn4)C3)no2)cc1`, the cytotoxicity at 10 µM is -14.9%.

`COCC(=O)N1CCN(c2cc(-n3cccc3)nc(C)n2)CC1`: the cytotoxicity at 10 µM was -6.81%.

For `CSCc1ccc(N2CCN(c3ccc(Cl)cn3)CC2)nc1`, the cytotoxicity at 10 µM is -9.64%.

For the compound `COCCN1C[C@@H]2CN(Cc3ccsc3)CCC[C@]2(C(=O)O)C1`, the cytotoxicity at 10 µM is -10.6%.

`CN(Cc1ccsc1)C(=O)c1nc(N2CCCC2)ncc1Cl`: the cytotoxicity at 10 µM is -45.5%.

Turning to `COC[C@]1(O)CCN(C2CCN(c3ccc(OC)cc3)CC2)CC1(C)C`, the cytotoxicity at 10 µM is -3.17%.

Consider `O=C(COC1CCCCC1)N1CCCC(n2ccnc2)C1` (centres undefined), for which the cytotoxicity at 10 µM was -19.7%.

Regarding `Cc1cc(C)c(CNC(=O)NCCC2CCCO2)c(=O)[nH]1` (centres undefined), the cytotoxicity at 10 µM is -6.33%.

Take `CC(C)N(C)Cc1cncc2c1CCN(C1CCOCC1)C2`: the cytotoxicity at 10 µM is 5.88%.

With `CNC(=O)Cn1ccc2ccc(NC(=O)NC(C)C(C)C)cc21` (centres undefined), the cytotoxicity at 10 µM was found to be 3.36%.

`CC(O)CN1CCC(CN(C)CC(=O)NC(C)C)CC1` (centres undefined): the cytotoxicity at 10 µM was -2.32%.

For the compound `c1cc(CO[C@H]2CC[C@H]3[C@H]2OCCN3Cc2nccs2)ccn1`, the cytotoxicity at 10 µM was -109%.

As to `Cc1nc2cc(=O)[nH]n2c(C)c1CNC(=O)C(C)Cc1ccccc1` (centres undefined), the cytotoxicity at 10 µM is -7.27%.
